Measurements from ChEMBL document CHEMBL4480412, “Deleting a Chromatin Remodeling Gene Increases the Diversity of Secondary Metabolites Produced by Colletotrichum higginsianum” (2019).
≈ marks a conversion by molar mass, not a printed value.

Experiments:
Aspergillus ochraceus = assay: Antifungal activity against Aspergillus ochraceus ATCC 1009 by EUCAST method; assay type: functional
Outline: (§1)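 Susceptibility testing by the EUCAST method; read-out is minimal inhibitory concentration (MIC). Amphotericin B used as reference antifungal.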

[1] = target: Collagenase (Homo sapiens) (UniProt P08253+P14780+P22894+P45452+P03956); assay: Inhibition of collagenase (unknown origin) at 200 uM relative to control; assay type: protein assay
Micrococcus luteus = assay: Antibacterial activity against Micrococcus luteus ATCC 10240 by broth microdilution method; assay type: functional
Outline: (§2)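 Broth microdilution run to CLSI guidelines; read-out is minimal inhibitory concentration (MIC). Chloramphenicol used as reference antibacterial.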

Escherichia coli = assay: Antibacterial activity against Escherichia coli ATCC 25922 by broth microdilution method; assay type: functional; outline: as §2
Homo sapiens [2] = species on record: Homo sapiens; assay: Inhibition of hyaluronidase (unknown origin) at 200 uM relative to control
[3] = target: T1, Tyrosinase (Homo sapiens) (UniProt P14679); assay: Inhibition of tyrosinase (unknown origin) at 200 uM relative to control
T1 sequence (whole entry): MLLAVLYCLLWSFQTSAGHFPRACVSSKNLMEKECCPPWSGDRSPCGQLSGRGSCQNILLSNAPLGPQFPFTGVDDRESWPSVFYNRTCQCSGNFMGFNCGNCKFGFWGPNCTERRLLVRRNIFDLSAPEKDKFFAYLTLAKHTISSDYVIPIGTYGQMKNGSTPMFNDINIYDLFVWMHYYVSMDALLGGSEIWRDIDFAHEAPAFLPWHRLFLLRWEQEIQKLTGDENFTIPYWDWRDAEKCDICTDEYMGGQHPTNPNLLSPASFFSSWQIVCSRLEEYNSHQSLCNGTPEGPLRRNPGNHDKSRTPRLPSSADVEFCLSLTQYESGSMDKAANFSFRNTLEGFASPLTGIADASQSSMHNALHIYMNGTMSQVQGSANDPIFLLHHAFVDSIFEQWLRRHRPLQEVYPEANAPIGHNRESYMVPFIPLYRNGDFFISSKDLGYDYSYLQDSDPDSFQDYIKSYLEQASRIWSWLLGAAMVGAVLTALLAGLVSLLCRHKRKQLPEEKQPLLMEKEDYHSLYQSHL

[4] = Antioxidant activity assessed as DPPH radical scavenging activity at 200 uM; assay type: functional
Bacillus spizizenii = assay: Antibacterial activity against Bacillus subtilis ATCC 6633 by broth microdilution method; assay type: functional; outline: as §2
Botrytis cinerea = assay: Antifungal activity against Botrytis cinerea B05.10 by EUCAST method; assay type: functional; outline: as §1
Homo sapiens [5] = species on record: Homo sapiens; assay: Inhibition of elastase (unknown origin) at 200 uM relative to control
Rhizopus arrhizus = assay: Antifungal activity against Rhizopus oryzae ATCC 11145 by EUCAST method; assay type: functional; outline: as §1

| SMILES | MIC (Aspergillus ochraceus) [µM] | inhibition [1] [%] | MIC (Micrococcus luteus) [µM] | MIC (Escherichia coli) [µM] | inhibition (Homo sapiens [2]) [%] | inhibition [3] [%] | MIC (Bacillus spizizenii) [µM] | MIC (Botrytis cinerea) [µM] | inhibition (Homo sapiens [5]) [%] | MIC (Rhizopus arrhizus) [µM] | inhibition [4] [%] |
| --- | --- | --- | --- | --- | --- | --- | --- | --- | --- | --- | --- |
| CC(C)=CCc1c(O)cc(C)c(C(=O)O)c1O | > 225 | < 20 | > 225 | > 225 | < 20 | < 20 | > 225 | > 225 | < 20 | > 225 | < 20 |
| C[C@@H]1[C@H](O)[C@@H](C)/C=C/C=C/C=C/C=C/C=C/C=C/C=C/[C@H](O[C@@H]2O[C@H](C)[C@@H](O)[C@H](N)[C@@H]2O)C[C@@H]2O[C@](O)(C[C@@H](O)C[C@@H](O)[C@H](O)CC[C@@H](O)C[C@@H](O)CC(=O)O[C@H]1C)C[C@H](O)[C@H]2C(=O)O [AMPHOTERICIN B] | 2 (≈ 1.85 µg/mL) | – | – | – | – | – | – | 2 (≈ 1.85 µg/mL) | – | 2 (≈ 1.85 µg/mL) | – |
| CC(C)=CCc1c(O)cc(C)c(C=O)c1O | > 225 | < 20 | > 225 | > 225 | < 20 | < 20 | > 225 | > 225 | < 20 | > 225 | < 20 |
| O=C(N[C@H](CO)[C@H](O)c1ccc([N+](=O)[O-])cc1)C(Cl)Cl [CHLORAMPHENICOL] | – | – | 10 (≈ 3.23 µg/mL) | 10 (≈ 3.23 µg/mL) | – | – | 10 (≈ 3.23 µg/mL) | – | – | – | – |

Now from value to molecule, other results behind:

| MIC (Aspergillus ochraceus) [µM] | inhibition [1] [%] | MIC (Micrococcus luteus) [µM] | MIC (Escherichia coli) [µM] | inhibition (Homo sapiens [2]) [%] | inhibition [3] [%] | MIC (Bacillus spizizenii) [µM] | MIC (Botrytis cinerea) [µM] | inhibition (Homo sapiens [5]) [%] | MIC (Rhizopus arrhizus) [µM] | SMILES | inhibition [4] [%] |
| --- | --- | --- | --- | --- | --- | --- | --- | --- | --- | --- | --- |
| > 225 | < 20 | > 225 | > 225 | < 20 | < 20 | > 225 | > 225 | < 20 | > 225 | C=C1CC[C@@H]2[C@](C)(CC[C@H]3O[C@@H](C(C)(C)O)CC[C@@]23C)[C@@H]1Cc1c(O)c(C)c(C)oc1=O | < 20 |
| > 225 | < 20 | > 225 | > 225 | < 20 | < 20 | > 225 | > 225 | < 20 | > 225 | C=C1CC[C@@H]2[C@](C)(CC[C@H]3O[C@H](C(C)(C)O)CC[C@@]23C)[C@@H]1Cc1c(O)c(C)c(C)oc1=O | < 20 |
| > 225 | < 20 | > 225 | > 225 | < 20 | < 20 | > 225 | > 225 | < 20 | > 225 | CO[C@@H]1[C@@H](O)[C@H](O)[C@H](OC(=O)C2=CC[C@H](C(C)C)[C@H]3C=C(C)CC[C@@H]23)[C@H](OC)[C@H]1O | < 20 |
